The results in this text go back to ChEMBL document CHEMBL3091319, “Chemical synthesis and biological validation of immobilized protein kinase inhibitory Leucettines” (Eur J Med Chem, 2013).

Calls of active or inactive are those of the source. The rule behind the calls is not given here.

The species named for one experiment is Mus musculus. Description: Binding affinity to GSK3 in mouse brain extracts by Western blot analysis. Format: tissue-based. Put shortly: (§1)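 Mouse brains homogenized and sonicated in Mops pH 7.2 buffer with β-glycerophosphate, phosphatase and protease inhibitors, spun 15 min at 17,000×g at 4 °C. Extract (1 or 2 mg total protein) rotated 30 min at 4 °C with ligand-linker coupled via amine to CNBr-activated Sepharose. Beads washed 4×, boiled 3 min in LDS/DTT, then 10% Bis-Tris SDS-PAGE and immunoblot with specific antibodies and ECL.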
For orientation: A western blot detects proteins with antibodies after separation by electrophoresis.

For experiment [1], the target named is Dual specificity tyrosine-phosphorylation-regulated kinase 1A (Mus musculus) (UniProt Q61214). Description: Binding affinity to DYRK1A in mouse brain extracts by Western blot analysis. Format: tissue-based. Put shortly:
as §1

The target of experiment [2] is Glycogen synthase kinase-3 (Sus scrofa, UniProt B2LUN4+I6LNT8). Description: Inhibition of porcine brain GSK-3alpha/beta using YRRAAVPPSPSLSRHSSPHQSpEDEEE as substrate. Put shortly:
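Reaction harvested onto P81 paper, washed in 1% phosphoric acid, and scintillation-counted. Blanks subtracted; activity as % of the no-inhibitor activity, with DMSO controls. IC50 from dose-response curves.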

The target of experiment [3] is T1, Dual specificity tyrosine-phosphorylation-regulated kinase 3 (Homo sapiens, UniProt O43781).
T1 sequence (O43781 whole entry): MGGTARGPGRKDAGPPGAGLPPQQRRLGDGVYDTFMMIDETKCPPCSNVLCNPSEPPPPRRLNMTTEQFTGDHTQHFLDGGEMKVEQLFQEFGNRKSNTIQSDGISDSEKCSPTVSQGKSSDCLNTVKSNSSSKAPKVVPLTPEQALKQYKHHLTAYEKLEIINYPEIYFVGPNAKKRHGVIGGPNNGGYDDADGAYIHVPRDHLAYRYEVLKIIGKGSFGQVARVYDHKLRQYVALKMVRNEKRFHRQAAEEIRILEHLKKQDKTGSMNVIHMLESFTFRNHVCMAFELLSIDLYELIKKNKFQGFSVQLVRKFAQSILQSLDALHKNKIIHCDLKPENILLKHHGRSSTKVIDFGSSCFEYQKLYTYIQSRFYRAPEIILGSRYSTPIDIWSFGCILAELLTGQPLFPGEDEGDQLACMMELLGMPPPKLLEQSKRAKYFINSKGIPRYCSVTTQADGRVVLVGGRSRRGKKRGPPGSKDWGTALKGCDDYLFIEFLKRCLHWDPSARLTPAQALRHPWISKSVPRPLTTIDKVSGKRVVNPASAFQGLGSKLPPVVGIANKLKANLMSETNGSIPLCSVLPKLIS
Description: Inhibition of human recombinant DYRK3 expressed in Escherichia coli using GRSRSRSRSRSR as substrate.

Experiment [4] deals with T2, Dual specificity tyrosine-phosphorylation-regulated kinase 2 (Homo sapiens, UniProt Q92630).
T2 sequence (Q92630 whole entry): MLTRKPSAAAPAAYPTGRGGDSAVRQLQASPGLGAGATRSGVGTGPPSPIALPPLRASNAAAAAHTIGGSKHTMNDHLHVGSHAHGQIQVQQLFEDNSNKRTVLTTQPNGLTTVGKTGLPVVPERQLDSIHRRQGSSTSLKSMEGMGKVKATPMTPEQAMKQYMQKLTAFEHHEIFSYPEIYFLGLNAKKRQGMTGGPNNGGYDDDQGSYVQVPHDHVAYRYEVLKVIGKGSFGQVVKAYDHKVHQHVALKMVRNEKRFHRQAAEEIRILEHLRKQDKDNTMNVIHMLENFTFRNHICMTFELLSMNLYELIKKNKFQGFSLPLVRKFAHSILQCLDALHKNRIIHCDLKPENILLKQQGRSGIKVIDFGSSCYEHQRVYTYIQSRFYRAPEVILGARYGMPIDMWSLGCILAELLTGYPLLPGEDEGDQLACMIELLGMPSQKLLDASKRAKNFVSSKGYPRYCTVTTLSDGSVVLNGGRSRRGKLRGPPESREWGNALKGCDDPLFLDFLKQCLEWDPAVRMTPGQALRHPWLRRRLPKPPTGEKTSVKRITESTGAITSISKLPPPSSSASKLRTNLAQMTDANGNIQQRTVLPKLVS
Description: Inhibition of human recombinant DYRK2 expressed in Escherichia coli using GRSRSRSRSRSR as substrate.

For experiment [5], the target named is Dual specificity tyrosine-phosphorylation-regulated kinase 1B (Homo sapiens, UniProt Q9Y463).
Chain of Dual specificity tyrosine-phosphorylation-regulated kinase 1B (Q9Y463 whole entry): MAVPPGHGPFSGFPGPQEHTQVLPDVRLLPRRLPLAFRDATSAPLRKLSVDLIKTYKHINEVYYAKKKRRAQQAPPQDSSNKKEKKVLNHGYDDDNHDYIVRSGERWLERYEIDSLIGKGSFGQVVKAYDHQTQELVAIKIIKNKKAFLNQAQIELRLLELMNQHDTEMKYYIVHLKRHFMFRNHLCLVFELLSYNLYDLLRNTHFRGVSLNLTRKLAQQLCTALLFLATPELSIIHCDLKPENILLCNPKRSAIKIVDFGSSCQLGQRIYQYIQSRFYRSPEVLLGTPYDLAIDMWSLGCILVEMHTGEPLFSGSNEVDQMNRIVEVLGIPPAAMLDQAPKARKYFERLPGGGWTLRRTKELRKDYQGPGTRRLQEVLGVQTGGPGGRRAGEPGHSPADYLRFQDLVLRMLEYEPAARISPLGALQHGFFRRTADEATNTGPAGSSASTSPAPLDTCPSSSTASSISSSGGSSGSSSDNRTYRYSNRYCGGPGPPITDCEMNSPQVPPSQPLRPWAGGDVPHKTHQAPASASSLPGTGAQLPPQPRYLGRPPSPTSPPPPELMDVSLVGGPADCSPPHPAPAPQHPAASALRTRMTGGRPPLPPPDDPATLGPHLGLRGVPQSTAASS
The target of experiment [6] is Dual specificity tyrosine-phosphorylation-regulated kinase 1A (Homo sapiens, UniProt Q13627). Description: Inhibition of human recombinant DYRK1A expressed in Escherichia coli using GRSRSRSRSRSR as substrate.
For experiment [7], the target named is Dual specificity protein kinase CLK4 (Mus musculus, UniProt O35493). The experiment in a line: Inhibition of mouse recombinant CLK4 expressed in Escherichia coli using GRSRSRSRSRSR as substrate.
Chain of Dual specificity protein kinase CLK4 (O35493 whole entry): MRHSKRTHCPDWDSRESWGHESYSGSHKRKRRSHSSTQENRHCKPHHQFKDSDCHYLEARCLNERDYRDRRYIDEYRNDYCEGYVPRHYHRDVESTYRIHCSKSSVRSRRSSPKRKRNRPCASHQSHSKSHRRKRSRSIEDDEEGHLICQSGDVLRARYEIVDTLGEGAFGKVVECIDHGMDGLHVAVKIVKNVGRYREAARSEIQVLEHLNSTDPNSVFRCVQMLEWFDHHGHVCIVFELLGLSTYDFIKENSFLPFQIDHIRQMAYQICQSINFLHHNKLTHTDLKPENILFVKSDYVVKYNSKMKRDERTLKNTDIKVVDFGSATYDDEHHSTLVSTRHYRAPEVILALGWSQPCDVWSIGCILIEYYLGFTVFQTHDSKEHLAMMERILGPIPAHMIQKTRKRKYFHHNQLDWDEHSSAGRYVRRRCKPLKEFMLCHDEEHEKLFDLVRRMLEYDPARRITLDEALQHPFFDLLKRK
Experiment [8] has as its target Dual specificity protein kinase CLK3 (Mus musculus, UniProt O35492). Description: Inhibition of mouse recombinant CLK3 expressed in Escherichia coli using GRSRSRSRSRSR as substrate. Put shortly:
(§2)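 Human DYRKs and mouse CLKs were expressed in E. coli as GST fusions and purified on glutathione-agarose. Each was assayed with RS peptide substrate and [γ-33P]ATP in buffer D at 30 °C for 30 min. Phosphorylation was read on P81 filters by scintillation. Activity is given as % of maximal after blank subtraction, and IC50 was derived from dose-response curves.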

The target of experiment [9] is Dual specificity protein kinase CLK2 (Mus musculus, UniProt O35491). The experiment in a line: Inhibition of mouse recombinant CLK2 expressed in Escherichia coli using GRSRSRSRSRSR as substrate. Put shortly:
as §2

In experiment [10] the target is Dual specificity protein kinase CLK1 (Mus musculus, UniProt P22518). The experiment in a line: Inhibition of mouse recombinant CLK1 expressed in Escherichia coli using GRSRSRSRSRSR as substrate. Put shortly:
as §2

Experiment [11] is described as follows: Inhibition of porcine brain CK1delta/epsilon using RRKHAAIGpSAYSITA as substrate. More on the design: species or system Sus scrofa. The method, boiled down:
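Native porcine brain CK1δ/ε was assayed with the CKS phosphopeptide substrate, [γ-33P]ATP and buffer D for 30 min at 30 °C. Product was captured on P81 paper and counted by scintillation. IC50 was calculated from dose-response curves, with activity as % of the no-inhibitor control.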

The target in the next experiment is CDK9/cyclin T1 (Homo sapiens, UniProt P50750). Description: Inhibition of human recombinant CDK9/cyclin T using YSPTSPSYSPTSPSYSPTSPSKKKK as substrate. In kind it is protein-complex assay. Put shortly: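 CDK9/cyclin T was human recombinant, made in insect cells. It was run like the CDK1 radiometric assay: buffer D with [γ-33P]ATP, 30 min at 30 °C, CDK7/9 tide peptide substrate, P81 capture and scintillation counting. IC50 came from dose-response curves relative to a DMSO control.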
Chain of CDK9/cyclin T1 (O60563 whole entry): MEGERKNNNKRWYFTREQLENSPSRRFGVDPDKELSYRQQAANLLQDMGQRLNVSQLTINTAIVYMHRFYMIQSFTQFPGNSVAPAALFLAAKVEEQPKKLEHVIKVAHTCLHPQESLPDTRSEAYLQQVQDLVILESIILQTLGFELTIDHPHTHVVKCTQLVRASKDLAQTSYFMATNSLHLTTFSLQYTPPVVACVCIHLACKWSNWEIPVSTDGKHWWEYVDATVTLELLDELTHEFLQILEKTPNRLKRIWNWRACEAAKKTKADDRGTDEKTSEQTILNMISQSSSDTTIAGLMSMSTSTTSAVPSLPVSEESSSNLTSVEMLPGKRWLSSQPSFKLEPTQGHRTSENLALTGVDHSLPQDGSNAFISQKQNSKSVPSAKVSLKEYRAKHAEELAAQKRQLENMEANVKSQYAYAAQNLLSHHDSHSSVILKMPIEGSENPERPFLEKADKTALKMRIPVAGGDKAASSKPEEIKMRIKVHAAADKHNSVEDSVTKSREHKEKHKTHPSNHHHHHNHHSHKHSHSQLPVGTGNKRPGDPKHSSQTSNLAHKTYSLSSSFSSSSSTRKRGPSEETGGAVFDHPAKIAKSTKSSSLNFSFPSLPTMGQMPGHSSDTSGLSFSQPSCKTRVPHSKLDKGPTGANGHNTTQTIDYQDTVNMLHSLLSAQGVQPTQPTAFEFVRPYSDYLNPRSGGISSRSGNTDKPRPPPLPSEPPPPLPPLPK
Chain of CDK9/cyclin T1 (P50750 whole entry): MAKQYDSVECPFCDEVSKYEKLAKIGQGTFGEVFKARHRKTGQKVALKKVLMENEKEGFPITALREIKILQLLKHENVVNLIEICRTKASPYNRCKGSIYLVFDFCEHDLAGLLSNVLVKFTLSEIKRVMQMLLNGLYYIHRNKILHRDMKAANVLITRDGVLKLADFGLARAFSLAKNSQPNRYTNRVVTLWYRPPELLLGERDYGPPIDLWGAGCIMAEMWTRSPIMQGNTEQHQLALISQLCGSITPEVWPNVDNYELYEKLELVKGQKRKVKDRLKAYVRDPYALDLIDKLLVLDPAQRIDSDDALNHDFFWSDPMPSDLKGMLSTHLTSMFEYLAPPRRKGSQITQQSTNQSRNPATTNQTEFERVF

Experiment [12] concerns the target Cyclin-dependent kinase 5/CDK5 activator 1 (Homo sapiens, UniProt Q00535). Description: Inhibition of human recombinant CDK5/p25 using [gamma-33P]-ATP after 30 mins by scintillation counting. Format: protein-complex assay.
The target of another experiment is CDK2/Cyclin A2 (Homo sapiens, UniProt P24941). The experiment in a line: Inhibition of human recombinant CDK2/cyclin A using [gamma-33P]-ATP after 30 mins by scintillation counting. Format: protein-complex assay. The method, boiled down:
(§3)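 Native starfish M-phase CDK1/cyclin B or human recombinant CDK2 or CDK5/p25 was incubated with histone H1 (1 mg/mL) and [γ-33P]ATP in buffer D (10 mM MgCl2, 1 mM EGTA, 1 mM DTT, 25 mM Tris/HCl, heparin) at 30 °C for 30 min. BSA was added except for CDK2. Reactions were spotted on P81 paper, washed in 1% phosphoric acid and counted by scintillation. Activity is expressed as % of the no-inhibitor control with blanks subtracted. IC50 was taken from dose-response curves.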

Experiment [13] in a line: Inhibition of M phase starfish oocytes CDK1/cyclin B using [gamma-33P]-ATP after 30 mins by scintillation counting. More on the design: species or system Asteroidea. Put shortly:
as §3

Chain of Dual specificity protein kinase CLK1 (P22518 whole entry): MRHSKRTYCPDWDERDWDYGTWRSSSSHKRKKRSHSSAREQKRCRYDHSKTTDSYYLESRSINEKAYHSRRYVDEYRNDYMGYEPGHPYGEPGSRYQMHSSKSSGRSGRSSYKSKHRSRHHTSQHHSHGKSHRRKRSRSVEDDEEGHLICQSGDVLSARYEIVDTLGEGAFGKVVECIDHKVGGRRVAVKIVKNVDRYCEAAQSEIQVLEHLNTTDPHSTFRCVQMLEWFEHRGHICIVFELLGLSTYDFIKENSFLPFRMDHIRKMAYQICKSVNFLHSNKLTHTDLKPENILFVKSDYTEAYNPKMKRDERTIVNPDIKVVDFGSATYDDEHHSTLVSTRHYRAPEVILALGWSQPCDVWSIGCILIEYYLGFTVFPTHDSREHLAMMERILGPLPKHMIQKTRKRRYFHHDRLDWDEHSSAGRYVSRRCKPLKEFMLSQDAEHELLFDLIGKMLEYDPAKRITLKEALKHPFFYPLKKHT
Chain of Dual specificity protein kinase CLK3 (O35492 whole entry, the tested form may be a part): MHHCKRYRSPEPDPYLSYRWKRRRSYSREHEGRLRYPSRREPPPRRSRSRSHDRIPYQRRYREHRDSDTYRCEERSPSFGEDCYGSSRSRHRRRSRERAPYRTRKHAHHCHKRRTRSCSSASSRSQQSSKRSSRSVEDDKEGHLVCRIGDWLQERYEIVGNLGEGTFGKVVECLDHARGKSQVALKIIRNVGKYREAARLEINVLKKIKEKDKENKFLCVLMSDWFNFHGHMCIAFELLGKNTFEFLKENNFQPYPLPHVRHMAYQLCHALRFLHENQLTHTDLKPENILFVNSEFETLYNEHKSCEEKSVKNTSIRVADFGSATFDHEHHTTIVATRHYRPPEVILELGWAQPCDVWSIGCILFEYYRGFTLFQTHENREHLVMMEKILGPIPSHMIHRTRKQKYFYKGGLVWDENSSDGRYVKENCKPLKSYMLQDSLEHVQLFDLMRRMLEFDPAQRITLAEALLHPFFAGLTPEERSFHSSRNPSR
Chain of Dual specificity protein kinase CLK2 (O35491 whole entry): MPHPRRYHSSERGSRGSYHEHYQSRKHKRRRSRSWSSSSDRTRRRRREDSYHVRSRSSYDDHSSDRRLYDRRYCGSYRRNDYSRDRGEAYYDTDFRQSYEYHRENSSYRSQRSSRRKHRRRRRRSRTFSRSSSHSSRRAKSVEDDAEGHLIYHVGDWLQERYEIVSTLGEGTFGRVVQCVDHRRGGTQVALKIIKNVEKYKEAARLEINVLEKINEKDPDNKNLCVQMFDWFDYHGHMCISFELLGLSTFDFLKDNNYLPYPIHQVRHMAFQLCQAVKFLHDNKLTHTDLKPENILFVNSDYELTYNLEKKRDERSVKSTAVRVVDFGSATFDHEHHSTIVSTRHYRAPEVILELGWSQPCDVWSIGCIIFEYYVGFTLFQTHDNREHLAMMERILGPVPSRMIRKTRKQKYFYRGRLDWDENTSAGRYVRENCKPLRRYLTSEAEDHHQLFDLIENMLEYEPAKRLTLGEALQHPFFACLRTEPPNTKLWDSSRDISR
Chain of Cyclin-dependent kinase 5/CDK5 activator 1 (Q00535 whole entry): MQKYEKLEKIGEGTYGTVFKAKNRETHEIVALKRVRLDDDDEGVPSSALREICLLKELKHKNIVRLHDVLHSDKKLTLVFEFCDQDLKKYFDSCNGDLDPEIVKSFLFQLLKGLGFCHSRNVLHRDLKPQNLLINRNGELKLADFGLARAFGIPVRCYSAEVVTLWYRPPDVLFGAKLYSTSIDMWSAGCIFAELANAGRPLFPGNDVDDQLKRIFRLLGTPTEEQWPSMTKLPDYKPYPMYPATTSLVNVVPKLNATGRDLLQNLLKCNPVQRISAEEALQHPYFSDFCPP
Chain of Cyclin-dependent kinase 5/CDK5 activator 1 (Q15078 whole entry, further chain): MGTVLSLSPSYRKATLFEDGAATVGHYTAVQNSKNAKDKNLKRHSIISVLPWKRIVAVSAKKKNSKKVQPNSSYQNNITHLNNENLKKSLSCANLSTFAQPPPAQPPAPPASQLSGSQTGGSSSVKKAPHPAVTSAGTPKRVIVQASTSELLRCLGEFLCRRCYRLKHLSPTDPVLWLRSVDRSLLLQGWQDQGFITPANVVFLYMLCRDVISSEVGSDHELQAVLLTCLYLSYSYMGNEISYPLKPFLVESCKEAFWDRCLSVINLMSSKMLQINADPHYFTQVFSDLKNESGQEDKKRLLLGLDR

A word on the IC50: it is the concentration that gives 50% inhibition. As to `NCCOCCOCCOCCOc1ccc(NC2=N/C(=C\c3ccc4c(c3)OCO4)C(=O)N2)cc1`, the result (in the experiment filed under Mus musculus; in [1]) was Active. The IC50 in experiment [2] was 0.2 µM; in experiment [3], 0.18 µM; in [4], 0.13 µM; in experiment [5], 0.072 µM; in experiment [6], 0.028 µM; in experiment [7], 0.061 µM. The IC50 in experiment [8] was 0.55 µM; in experiment [9], 0.21 µM; in experiment [10] it was 0.061 µM; in experiment [11], greater than 10 µM; at CDK9/cyclin T1 it was 3.7 µM; in [12], greater than 10 µM. Further, the IC50 (at CDK2/Cyclin A2; in experiment [13]) was greater than 10 µM throughout.

As to `NCCOCCOCCO`, the IC50 in experiment [2], in [3], in [4], in [5], in [6] and in experiment [7] was greater than 10 µM each time. Moreover, the IC50 (in experiment [8]; in [9]; in experiment [10]; in experiment [11]; at CDK9/cyclin T1; in [12]) was greater than 10 µM throughout. For the same compound, the IC50 (on CDK2/Cyclin A2; in [13]) was greater than 10 µM throughout.

Turning to `NCCOCCOCCOc1ccc(NC2=N/C(=C\c3ccccc3)C(=O)N2)cc1`, the result (in the experiment listed under Mus musculus; in experiment [1]) was Active. In addition, the half-inhibitory concentration (IC50) is 40 µM in experiment [2]; greater than 10 µM in [3]; greater than 10 µM in experiment [4]; greater than 10 µM in experiment [5]; 8.5 µM in experiment [6]; greater than 10 µM in experiment [7]. For the same compound, the half-inhibitory concentration (IC50) (in experiment [8]; in [9]; in experiment [10]; in [11]; on CDK9/cyclin T1; in [12]) was greater than 10 µM in each case. Besides, the 50% inhibitory concentration (IC50) (on CDK2/Cyclin A2; in experiment [13]) was greater than 10 µM each time.

With `O=C1NC(Nc2ccccc2)=N/C1=C\c1ccc2c(c1)OCO2`, the IC50 in experiment [2] is 0.73 µM; in experiment [8], 3 µM; in experiment [9], 0.32 µM; in experiment [10], 0.035 µM; in [11] it was greater than 10 µM; on CDK9/cyclin T1 it was greater than 10 µM. The 50% inhibitory concentration (IC50) (on CDK2/Cyclin A2; in experiment [13]) was greater than 10 µM in each case.

`O=C1NC(Nc2ccccc2)=N/C1=C\c1ccccc1`: the IC50 in [2] is greater than 100 µM; in experiment [3], greater than 10 µM; in experiment [4] it was greater than 10 µM; in experiment [5], greater than 10 µM; in experiment [6], greater than 100 µM; in experiment [7], greater than 10 µM. The concentration for half-maximal inhibition (IC50) (in experiment [8]; in experiment [9]; in experiment [10]; in [11]; on CDK9/cyclin T1; in experiment [12]) was greater than 10 µM throughout. Moreover, the IC50 (at CDK2/Cyclin A2; in experiment [13]) was greater than 10 µM in each case.

As for `NCCOCCOCCOc1ccc(NC2=N/C(=C\c3ccc4c(c3)OCO4)C(=O)N2)cc1`, the outcome (in the experiment filed under Mus musculus; in experiment [1]) was Active. Also, the IC50 turned out to be 0.27 µM in experiment [2]; 0.2 µM in [3]; 0.15 µM in [4]; 0.11 µM in [5]; 0.05 µM in [6]; 0.081 µM in experiment [7]. Also, the IC50 is 0.81 µM in experiment [8]; 0.28 µM in experiment [9]; 0.075 µM in experiment [10]; greater than 10 µM in experiment [11]; 7.4 µM on CDK9/cyclin T1; greater than 10 µM in [12]. Moreover, the IC50 (at CDK2/Cyclin A2; in experiment [13]) was greater than 10 µM each time.
